Source: PubChem
DDE Tn6 FP inh – inhibitors of Tn6 peptide binding to fibrin DD(E), primary screen, biochemical, fluorescence polarization, human fibrin, Tn6 probe. Fibrinogen beta chain (Homo sapiens), P02675. Fibrin DD(E) TRITC-Tn6 fluorescence polarization displacement. inhibition, % at 8.3 µM. 370,000 tested, 0.21% active;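 active means inhibition above a per-campaign cutoff: mean of compounds within control limits plus 3 SD, cut at about 15% in these data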;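 further: 0% = median of all compound wells on the plate and 100% = blocking peptide control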
SIAE primary – human SIAE inhibitors, primary screen, biochemical, fluorescence polarization, FP-Rh probe, 1536-well HTS. Sialate O-acetylesterase (Homo sapiens), Q9HAT2. SIAE FP-Rh probe binding. inhibition, % at 9.66 µM. 370,000 tested, 0.69% active. AID 1053197, 2014;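 active means inhibition above a cutoff: mean of compounds within the control limits plus 3 SD of those, cut at about 17% in these data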;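 further: 0% = plate median of compound wells and 100% = probe without SIAE protein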
TCR-CD3 inh – inhibitors of human TCR-CD3 interaction, primary screen, biochemical, fluorescence, TAMRA-labeled TCR probe. T-cell receptor (TCR). inhibition, % at 9.4 µM. 360,000 tested, 0.37% active. AID 651800, 2012; in the data active means inhibition above about 19%;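 further: recombinant mutant TCR 2C K166C tagged with TAMRA read by polarization; 0% = receptor in buffer alone and 100% = receptor with positive control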
DDE Tn7 FP inh – inhibitors of Tn7 peptide binding to fibrin DD(E), primary screen, biochemical, fluorescence polarization, human fibrin, Tn7 probe | Fibrinogen beta chain (Homo sapiens), P02675 | FP displacement of FITC-Tn7 peptide from fibrin DD(E); 0% = median of compound wells per plate | inhibition, % at 8.3 µM | 370,000 tested, 0.13% active;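 active means inhibition above the mean of compounds falling within the control limits plus 3 SD of them, cut at about 14% in these data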;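 further: 0% = plate median of compound wells and 100% = 10 µM Aha-Tn7 peptide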
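Measure: % inhibition scaled between sample-field median and high-control FP; Test system: human fibrin DD(E); Quantity: 2 µM final DD(E) protein; Doses: one dose, 8.3 µM nominal; Schedule: compound with protein 10 min, then 3 h after probe, room temperature; Detection: fluorescence polarization; Medium: Tris buffer with calcium and detergent, pH 7.8.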
mABHD4 FP – ABHD4 inhibitors, primary screen, biochemical, fluorescence polarization, mouse; purified mABHD4, FP-Rh probe fluorescence polarization; (Lyso)-N-acylphosphatidylethanolamine lipase (Mus musculus), Q8VD66; 370,000 tested, 0.54% active; inhibition, % at 8.92 µM;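 active means inhibition exceeding the mean over every tested compound plus 3 SD, cut at about 30% in these data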;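 further: 0% = plate median of compound wells and 100% = S159A mutant with DMSO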
Target sequence (Q8VD66 whole entry, looked up): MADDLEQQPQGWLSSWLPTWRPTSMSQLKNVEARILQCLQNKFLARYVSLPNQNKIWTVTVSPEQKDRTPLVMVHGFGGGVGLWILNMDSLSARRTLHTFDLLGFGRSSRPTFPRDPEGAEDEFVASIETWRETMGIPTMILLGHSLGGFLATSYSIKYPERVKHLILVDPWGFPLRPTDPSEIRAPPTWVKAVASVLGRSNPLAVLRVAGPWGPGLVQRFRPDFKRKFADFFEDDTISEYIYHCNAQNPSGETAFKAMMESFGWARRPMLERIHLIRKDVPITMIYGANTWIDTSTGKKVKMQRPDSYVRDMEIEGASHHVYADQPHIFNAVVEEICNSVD
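Doses – 8.92 µM, single dose · Material – wild-type mouse ABHD4 protein · Replication – single well per compound (singlicate) · Measure – percent inhibition of probe binding, normalized to plate controls · Schedule – 45 min compound pre-incubation plus 60 min probe step, 25 °C · Detection – fluorescence polarization with parallel and perpendicular emission, 525/598 nm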
HTRA1 inhibitor – HTRA1 serine protease inhibitors, primary screen, biochemical, fluorescence polarization, HTS | inhibition, % at 5.96 µM | recombinant HTRA1, FP-rhodamine activity-based probe | 340,000 tested, 0.5% active | AID 504803, 2011; in the data active means inhibition above about 36%;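 further: 0% = enzyme with DMSO and 100% = wells lacking enzyme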
SIAE inh conf – human SIAE inhibitors, retest, confirmation, biochemical, fluorescence polarization, FP-Rh probe, triplicate; 2,300 tested, 13% active; SIAE FP-Rh activity-based probe; shares compounds with SIAE primary; AID 1117263, 2014; inhibition, % at 9.66 µM;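 active means mean inhibition of the replicates above the hit cutoff set in the primary screen, cut at about 17% in these data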;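 further: 0% = SIAE with DMSO and probe and 100% = probe without SIAE; inhibitors lower polarization as more probe stays unbound to SIAE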
Starred values were filed as active, the others as inactive; · = no result given. Only some compounds are listed: those with a hit (about 1.8% of all), similar ones and a draw of the others.

SMILES	DDE Tn6 FP inh	SIAE primary	TCR-CD3 inh	DDE Tn7 FP inh	mABHD4 FP	HTRA1 inhibitor	SIAE inh conf
Cc1ccc(Cn2cc(CN(C(C)(C)C)S(=O)(=O)c3ccc(F)cc3Br)nn2)cc1	5.3	3.1	·	4.1	-9.2	·	·
CN(/N=C/c1ccc(O)cc1O)c1nc(-c2ccccc2)cc(-c2ccccc2)n1	-3.3	19.9*	-5.1	-3.1	0.6	18.3	5.8
COc1ccc(S(=O)(=O)N2CCCCCC2)cc1C(=O)N(C)CCOc1ccc(Cl)cc1	-6.1	-4.2	2.8	-3.0	-3.3	-9.1	·
C#CCCCN([C@H](C(=O)OC)C(C)C)S(=O)(=O)c1ccccc1Br	-4.1	-2.9	·	-8.3	-15.2	·	·
FC(F)(F)c1ccccc1C(C#Cc1ccccc1)NCc1ccc2c(c1)OCO2 (configuration not stated)	-5.8	-0.3	·	6.4	-5.9	·	·
Cc1cccc(C)c1OCc1nc2ccccc2[nH]1	-4.5	-7.1	-9.3	-0.6	5.6	2.1	·
CCOc1ccc(N(CC(=O)Nc2c(C)n(C)n(-c3ccccc3)c2=O)S(=O)(=O)c2cccc3cccnc23)cc1	-0.7	-2.4	·	-0.6	-7.1	·	·
CC(=O)Nc1ccc(C(=O)N/N=C/c2ccccc2OCc2ccccc2)cc1	-11.3	-44.3	6.4	-10.4	-45.6	-53.2	·
COc1ccccc1NS(=O)(=O)c1cccc(NC(=O)NCCCl)c1	-9.6	-0.1	-5.0	-5.3	6.9	3.5	·
Cc1occc1-c1nnc(SCC(=O)Nc2ccccn2)n1-c1ccccc1	5.0	-2.2	·	2.2	4.0	·	·
COc1ccc2[nH]c3c(c2c1)CCN[C@]31C(=O)N(C)c2ccc(Br)cc21	5.7	0.3	·	-3.6	6.7	·	·
O=C(NCc1ccc(F)cc1)C1CCCN1C(=O)Nc1ccc(Cl)cc1 (configuration not stated)	10.0	17.2*	4.3	-4.0	-4.3	4.1	-0.5
COc1ccc(OCC(=O)Nc2cc(S(=O)(=O)N3CCCC3)ccc2OCC(F)(F)F)cc1	1.2	39.9*	-11.6	2.5	2.1	-3.5	-1.4
CCCCNC(=O)C[C@H]1C[C@@]2(C(=O)OC)C(=C[C@H](C3CCCC3)O[C@@H]2C)N(Cc2cccc3ccccc23)C1=O	0.2	4.4	·	-6.5	-6.9	·	·
CCCNS(=O)(=O)c1cccc(C(=O)NNC(=O)c2cc(C)oc2C)c1	-4.0	17.3*	-6.0	4.9	1.7	1.8	-6.1
CC(C)NC(=S)N/N=C/c1c[nH]c2ccccc12	6.4	8.3	5.1	7.4	8.9	5.9	·
Cc1ccccc1N1CCN(S(=O)(=O)N(C)C)CC1	1.6	20.8*	0.8	-6.9	2.0	0.9	2.6
COC(=O)c1cn(-c2ccc(-c3noc4c3C(=O)N(CC(=O)N3CCOCC3)CC4)cc2)nn1	0.6	-3.9	·	-0.7	-5.2	·	·
COc1ccc(NC(=O)/C=C/c2cc(OC)c(OC)c(OC)c2)cn1	-5.7	21.3*	2.0	0.6	4.3	3.3	3.0
O=C(N/N=C\c1ccc(O)c([N+](=O)[O-])c1)C1COc2ccccc2O1 (configuration not stated)	-2.2	12.1	-2.5	-4.5	2.1	5.2	·
COC(=O)[C@]12C[C@H](CC(=O)NCCCN3CCCC3=O)C(=O)N(Cc3cccc4ccccc34)C1=C[C@H](C(C)(C)C)O[C@@H]2C	2.5	-0.7	·	-2.0	-1.9	·	·
COc1ccc(CN2CCC(CNC(=O)NC(C)C)CC2)cc1	-8.7	6.8	·	-7.7	-0.1	·	·
COc1ccc2[nH]c(O)c(N=O)c2c1	0.0	25.5*	11.0	-2.6	9.5	9.5	23.2*
